Calls of active or inactive are those of the source. The rule behind the calls is not given here. Square brackets hold non-standard residues; d marks the D form. Peptide text beside a SMILES is read from it. Gly(pent-4-enyl) = C=CCCC[C@H](N)C(=O)O
Tests used:
[1] = biological target: Abl interactor 2 (Homo sapiens) (UniProt Q9NYB9); experiment: Binding affinity to ABI2 in human MDA-MB-231 cells at 2 uM measured after 4 hrs by measuring pulldown using streptavidin agarose resin by immunoblot analysis
Sequence of Abl interactor 2 (Homo sapiens) (Q9NYB9 whole entry, looked up): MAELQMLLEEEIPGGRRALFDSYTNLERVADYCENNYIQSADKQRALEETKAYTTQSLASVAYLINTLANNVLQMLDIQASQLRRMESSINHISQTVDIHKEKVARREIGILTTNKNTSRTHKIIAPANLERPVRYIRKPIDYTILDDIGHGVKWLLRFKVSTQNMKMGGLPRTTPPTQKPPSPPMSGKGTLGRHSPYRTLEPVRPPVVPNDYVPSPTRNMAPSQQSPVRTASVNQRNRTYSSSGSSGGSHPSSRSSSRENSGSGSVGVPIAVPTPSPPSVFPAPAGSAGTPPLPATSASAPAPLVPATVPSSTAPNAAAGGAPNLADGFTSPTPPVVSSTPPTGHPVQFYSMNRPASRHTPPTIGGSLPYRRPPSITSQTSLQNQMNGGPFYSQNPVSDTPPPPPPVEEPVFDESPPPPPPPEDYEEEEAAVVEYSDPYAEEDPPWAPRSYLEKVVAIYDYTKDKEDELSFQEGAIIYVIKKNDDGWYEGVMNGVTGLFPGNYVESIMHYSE

[2] = Downregulation of MMP9 expression in human MDA-MB-231 cells at 2 uM measured after 72 hrs by immunoblot analysis relative to control; type: functional
Outline: (§1)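 Cells exposed 72 h to peptides, scramble control or vehicle. MMP9 protein levels measured by immunoblotting and quantified by densitometry across three independent blots. Levels compared against scramble control and vehicle.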

MDA-MB-231 [3] = experiment: Antiinvasive activity against human MDA-MB-231 cells assessed as reduction in number of invading cells incubated for 24 hrs by crystal violet staining based matrigel trans well migration assay; type: functional, cell-based; conditions: dose 0.5-2 µM, DDE = dose-dependent effect
Outline: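 Matrigel invasion assay with peptide at 0.5–2 μM, scramble control (2 μM), reference peptide (10 μM) or DMSO. Invading cells fixed with paraformaldehyde, stained with crystal violet, imaged and counted in ImageJ. At least three independent assays; mean ± SD; one-way ANOVA with Bonferroni test.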

MDA-MB-231 [4] = experiment: Downregulation of MMP9 expression in human MDA-MB-231 cells at 2 uM measured after 72 hrs by immunoblot analysis; type: functional, cell-based
Outline: as §1

MDA-MB-231 [5] = experiment: Antiinvasive activity against human MDA-MB-231 cells assessed as reduction in cell motility at 0.5 to 2 uM incubated for 18 hrs by wound healing assay relative to control; type: functional; set-up: scale not given: the % may be the effect or the level left; conditions: dose 0.5-2 µM
MDA-MB-231 [6] = experiment: Drug uptake in human MDA-MB-231 cells by measuring uptake of fluorescence intensity in cytoplasm at 10 uM measured after 4 hrs by fluorescence microscopy method; type: functional, cell-based
Outline: (§2)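 Cells incubated 4 h with 5(6)-carboxyfluorescein-labeled peptide (2 μM or 10 μM) or DMSO. Cytoplasmic fluorescence imaged by fluorescence microscopy. n = 4.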

MDA-MB-231 [7] = experiment: Induction of WRC disruption in human MDA-MB-231 cells assessed as increase in actin stress fiber formation at 2 uM incubated for 4 hrs by phalloidin-iFluor 594 dye based inverted fluorescent microscopic method; type: functional, cell-based
Outline: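 Cells treated 4 h with biotin-labeled peptides, scramble control or DMSO. Cells then fixed, permeabilized and stained with phalloidin-iFluor 594 to show polymeric actin stress fibers by fluorescence imaging. n = 4.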

MDA-MB-231 [8] = experiment: Antiinvasive activity against human MDA-MB-231 cells assessed as reduction in cell motility at 2 uM incubated for 18 hrs by wound healing assay; type: functional, cell-based
[9] = biological target: T1, Actin-binding protein WASF3 (Homo sapiens) (UniProt Q9UPY6); experiment: Degradation of WASF3 in human serum starved MDA-MB-231 cells assessed as reduction in ABI2 expression at 2 uM measured after 72 hrs by Western blot analysis; type: cell-based
T1 sequence (whole entry): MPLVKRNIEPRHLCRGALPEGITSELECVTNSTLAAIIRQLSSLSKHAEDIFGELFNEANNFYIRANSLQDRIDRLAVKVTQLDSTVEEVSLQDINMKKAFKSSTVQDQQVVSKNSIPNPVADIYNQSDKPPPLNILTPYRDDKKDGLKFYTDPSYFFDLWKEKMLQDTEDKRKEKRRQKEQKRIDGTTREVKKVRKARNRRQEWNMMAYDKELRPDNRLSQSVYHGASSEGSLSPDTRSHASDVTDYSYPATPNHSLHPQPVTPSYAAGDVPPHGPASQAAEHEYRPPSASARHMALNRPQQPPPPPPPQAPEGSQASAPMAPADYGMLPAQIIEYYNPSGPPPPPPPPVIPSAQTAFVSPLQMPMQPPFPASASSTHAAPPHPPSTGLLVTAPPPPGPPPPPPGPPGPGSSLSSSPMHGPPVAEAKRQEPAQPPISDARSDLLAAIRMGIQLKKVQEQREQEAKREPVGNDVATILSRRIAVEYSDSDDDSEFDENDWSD
Outline: (§3)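 Cells treated 72 h with peptides or controls. Lysates immunoblotted for ABI2 and WASF3. Band densitometry from three independent Western blots.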

MDA-MB-231 [10] = experiment: Drug uptake in human MDA-MB-231 cells by measuring uptake of fluorescence intensity in cytoplasm at 2 uM measured after 4 hrs by fluorescence microscopy method; type: functional, cell-based
Outline: as §2

[11] = biological target: T1, Actin-binding protein WASF3 (Homo sapiens); experiment: Degradation of WASF3 in human serum starved MDA-MB-231 cells assessed as reduction in WASF3 expression at 2 uM measured after 72 hrs by Western blot analysis; type: cell-based
Outline: as §3

MDA-MB-231 [12] = experiment: Antiinvasive activity against human MDA-MB-231 cells assessed as reduction in cell motility incubated for 18 hrs by wound healing assay relative to control; type: functional, cell-based; conditions: dose 0.5-2 µM, DDE = dose-dependent effect
MDA-MB-231 [13] = experiment: Drug uptake in human MDA-MB-231 cells by measuring uptake of fluorescence intensity in cytoplasm at 10 uM measured after 4 hrs by fluorescence microscopy method

C=CCCC[C@H](NC(=O)[C@H](CCCCN)NC(=O)[C@H](CO)NC(=O)[C@H](CC(C)C)NC(=O)[C@H](CCCC=C)NC(=O)[C@H](CO)NC(=O)[C@H](CC(C)C)NC(=O)[C@H](CCCCN)NC(=O)[C@H](CCCNC(=N)N)NC(=O)[C@@H](NC(=O)[C@@H](NC(=O)[C@@H](N)CCCCN)[C@@H](C)CC)[C@@H](C)CC)C(=O)N[C@@H](C)C(=O)N[C@@H](CCC(=O)O)C(=O)N[C@@H](CCCCN)C(=O)N[C@H](C(=O)N[C@@H](Cc1ccccc1)C(=O)NCC(=O)N[C@@H](CCC(=O)O)C(=O)N[C@@H](CC(C)C)C(=O)N[C@@H](Cc1ccccc1)C(=O)N[C@@H](CCCCN)C(=O)O)[C@@H](C)CC (H-KIIRKLS[Gly(pent-4-enyl)]LSK[Gly(pent-4-enyl)]AEKIFGELFK-OH)
Activity [1]: Active | Activity [2]: 40% | Activity (MDA-MB-231 [3]): Dde | Activity (MDA-MB-231 [4]): Active | Activity (MDA-MB-231 [5]): 48% | Drug uptake (MDA-MB-231 [6]; dose 2.0 µM, in the assay text read “at 2 uM” for “at 10 uM”): Active | Activity (MDA-MB-231 [7]): Active | Activity (MDA-MB-231 [8]): Active | Activity [9]: Active | Drug uptake (MDA-MB-231 [10]): Active | Activity [11]: Active | Activity (MDA-MB-231 [12]): Dde

C=CCCC[C@H](NC(=O)[C@H](CO)NC(=O)[C@H](CC(C)C)NC(=O)[C@H](CCCCN)NC(=O)[C@H](CO)NC(=O)[C@H](CC(C)C)NC(=O)[C@H](CCC(N)=O)NC(=O)[C@H](CCCNC(=N)N)NC(=O)[C@@H](NC(=O)[C@@H](NC(=O)[C@@H](N)CCCCN)[C@@H](C)CC)[C@@H](C)CC)C(=O)N[C@@H](Cc1cnc[nH]1)C(=O)N[C@@H](C)C(=O)N[C@@H](CCC(=O)O)C(=O)N[C@@H](CCCC=C)C(=O)N[C@H](C(=O)N[C@@H](Cc1ccccc1)C(=O)NCC(=O)N[C@@H](CCC(=O)O)C(=O)N[C@@H](CC(C)C)C(=O)N[C@@H](Cc1ccccc1)C(=O)N[C@@H](CCCCN)C(=O)O)[C@@H](C)CC (H-KIIRQLSKLS[Gly(pent-4-enyl)]HAE[Gly(pent-4-enyl)]IFGELFK-OH)
Activity (MDA-MB-231 [8]): Active

C=CCCC[C@H](NC(=O)[C@H](CO)NC(=O)[C@H](CC(C)C)NC(=O)[C@H](CCC(N)=O)NC(=O)[C@H](CCCC=C)NC(=O)[C@@H](NC(=O)[C@@H](NC(=O)[C@@H](N)CCCCN)[C@@H](C)CC)[C@@H](C)CC)C(=O)N[C@@H](CC(C)C)C(=O)N[C@@H](CO)C(=O)N[C@@H](CCCCN)C(=O)N[C@@H](Cc1cnc[nH]1)C(=O)N[C@@H](C)C(=O)N[C@@H](CCC(=O)O)C(=O)N[C@@H](CCCCN)C(=O)N[C@H](C(=O)N[C@@H](Cc1ccccc1)C(=O)NCC(=O)N[C@@H](CCC(=O)O)C(=O)N[C@@H](CC(C)C)C(=O)N[C@@H](Cc1ccccc1)C(=O)N[C@@H](CCCCN)C(=O)O)[C@@H](C)CC (H-KII[Gly(pent-4-enyl)]QLS[Gly(pent-4-enyl)]LSKHAEKIFGELFK-OH)
Activity (MDA-MB-231 [8]): Active

C=CCCC[C@H](NC(=O)[C@H](CO)NC(=O)[C@H](CC(N)=O)NC(=O)[C@@H](NC(=O)[C@H](CCCC=C)NC(=O)[C@H](CCCCN)NC(=O)[C@H](CCC(=O)O)NC(=O)[C@@H](N)CC(C)C)[C@@H](C)O)C(=O)N[C@@H](CC(C)C)C(=O)N[C@@H](C)C(=O)N[C@@H](CCCCN)C(=O)N[C@H](C(=O)N[C@H](C(=O)N[C@@H](CCCNC(=N)N)C(=O)N[C@@H](CCC(N)=O)C(=O)N[C@@H](CC(C)C)C(=O)O)[C@@H](C)CC)[C@@H](C)CC (H-LEK[Gly(pent-4-enyl)]TNS[Gly(pent-4-enyl)]LAKIIRQL-OH)
Drug uptake (MDA-MB-231 [13]): Active | Drug uptake (MDA-MB-231 [6]; dose 10.0 µM): Active | Activity [9]: Active | Activity [11]: Active

C=CCCC[C@H](NC(=O)[C@H](CCCNC(=N)N)NC(=O)[C@@H](NC(=O)[C@@H](NC(=O)[C@@H](N)CCCC=C)[C@@H](C)CC)[C@@H](C)CC)C(=O)N[C@@H](CC(C)C)C(=O)N[C@@H](CO)C(=O)N[C@@H](CCCCN)C(=O)N[C@@H](CC(C)C)C(=O)N[C@@H](CO)C(=O)N[C@@H](CCCCN)C(=O)N[C@@H](Cc1cnc[nH]1)C(=O)N[C@@H](C)C(=O)N[C@@H](CCC(=O)O)C(=O)N[C@@H](CCCCN)C(=O)N[C@H](C(=O)N[C@@H](Cc1ccccc1)C(=O)NCC(=O)N[C@@H](CCC(=O)O)C(=O)N[C@@H](CC(C)C)C(=O)N[C@@H](Cc1ccccc1)C(=O)N[C@@H](CCCCN)C(=O)O)[C@@H](C)CC (H-[Gly(pent-4-enyl)]IIR[Gly(pent-4-enyl)]LSKLSKHAEKIFGELFK-OH)
Activity (MDA-MB-231 [8]): Active
